Measurements from ChEMBL document CHEMBL5346868 (Eur J Med Chem, 2023).

Columns and labels:
Zika virus = assay: Antiviral activity against ZIKV MR766 infected in african green monkey Vero E6 cells assessed as decline in virus induced cytopathogenicity measured after 5 days by MTS based microscopic analysis; format: functional, organism-based; details: MR766, Vero C1008, 120 h
How it was run: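 Vero E6 cells (10^4/well) are seeded in MEM with 2% FCS and left to adhere overnight. Cells are then infected with ZIKV MR766 (passaged in C6/36 cells) and given 2-fold serial compound dilutions. After 5 days, CPE is scored by MTS and by microscopy of fixed, stained cells. EC50 is the 50% antiviral effect.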

[1] = Cytotoxicity against african green monkey Vero E6 cells by MTS assay; format: toxicity, cell-based, Vero C1008; details: chlorocebus sabaeus
How it was run: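 Cytotoxicity is measured on treated, uninfected Vero E6 cells in parallel with the antiviral assays, using a standard MTS assay. CC50 is the concentration causing a 50% adverse effect on host cells.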

Enterovirus A71 = assay: Antiviral activity against human Enterovirus 71 BrCr infected in human RD cells assessed as reduction of virus induced cytopathic effect incubated for 3 days by MTS assay; format: functional, organism-based; details: Enterovirus A, 72 h
How it was run: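 Confluent RD cells (EMEM, 10% heat-inactivated FBS) are infected with ~100 CCID50 of EV71 BrCr and treated with a compound dilution series. After 3 days at 37 °C, 5% CO2, residual viability is measured by MTS. EC50 is the concentration giving 50% antiviral effect, from at least 2–3 independent experiments.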

[2] = Cytotoxicity against human RD cells by MTS assay; format: toxicity, cell-based
How it was run: (§1)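 Treated, uninfected RD or HeLa cells are run alongside the matching enterovirus CPE assays, with viability read by MTS. CC50 is the concentration giving a 50% adverse effect on host cells.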

[3] = Selectivity index, ratio of CC50 for human RD cells to EC50 for antiviral activity against human Enterovirus 71; format: toxicity; details: read-out: Ratio CC50/EC50
How it was run: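 SI is calculated as CC50 on uninfected RD cells divided by EC50 in the 3-day EV71 BrCr CPE-reduction MTS assay.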

SARS-CoV-2 = assay: Antiviral activity against SARS-CoV-2 BetaCoV/Belgium/GHB-03021/2020 infected in african green monkey Vero cells assessed as decline in virus induced cytopathogenicity measured after 4 days by argon laser scanning microscopic analysis; format: functional, organism-based; details: Severe acute respiratory syndrome coronavirus 2, BetaCoV/Belgium/GHB-03021/2020, Vero, 96 h
METTL3/METTL14 = METTL3/METTL14 (Homo sapiens, UniProt Q86U44); assay: Inhibition of human recombinant full length METTL3/human N-terminal FLAG-tagged METTL14 expressed in SF9 cells assessed as methyltransferase residual activity using ssRNA 5'-rUrArC rArCrU rCrGrA rUrCrU rGrGrA rCrUrA rArArG rCrUrG rCrUrC -3' as substrate incubated for 20 mins followed by H-SAM addition measured after 2 hrs by radio isotope reaction system analysis
METTL3/METTL14, sequence (Q86U44 whole entry): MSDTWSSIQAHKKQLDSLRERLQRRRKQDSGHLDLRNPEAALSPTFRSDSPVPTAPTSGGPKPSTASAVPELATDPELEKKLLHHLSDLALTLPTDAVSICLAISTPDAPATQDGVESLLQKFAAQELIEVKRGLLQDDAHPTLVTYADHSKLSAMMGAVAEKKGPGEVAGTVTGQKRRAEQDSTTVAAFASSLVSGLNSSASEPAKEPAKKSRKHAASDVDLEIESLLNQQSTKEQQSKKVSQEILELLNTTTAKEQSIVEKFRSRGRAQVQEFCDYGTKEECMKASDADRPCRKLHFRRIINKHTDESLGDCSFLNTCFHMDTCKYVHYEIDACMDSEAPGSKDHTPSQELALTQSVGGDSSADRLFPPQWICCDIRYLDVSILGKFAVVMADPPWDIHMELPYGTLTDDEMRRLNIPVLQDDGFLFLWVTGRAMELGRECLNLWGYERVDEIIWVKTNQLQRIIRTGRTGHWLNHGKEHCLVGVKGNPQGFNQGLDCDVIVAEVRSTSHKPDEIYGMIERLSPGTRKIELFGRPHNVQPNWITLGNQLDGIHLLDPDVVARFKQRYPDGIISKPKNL
METTL3/METTL14, sequence (Q9HCE5 whole entry, further chain): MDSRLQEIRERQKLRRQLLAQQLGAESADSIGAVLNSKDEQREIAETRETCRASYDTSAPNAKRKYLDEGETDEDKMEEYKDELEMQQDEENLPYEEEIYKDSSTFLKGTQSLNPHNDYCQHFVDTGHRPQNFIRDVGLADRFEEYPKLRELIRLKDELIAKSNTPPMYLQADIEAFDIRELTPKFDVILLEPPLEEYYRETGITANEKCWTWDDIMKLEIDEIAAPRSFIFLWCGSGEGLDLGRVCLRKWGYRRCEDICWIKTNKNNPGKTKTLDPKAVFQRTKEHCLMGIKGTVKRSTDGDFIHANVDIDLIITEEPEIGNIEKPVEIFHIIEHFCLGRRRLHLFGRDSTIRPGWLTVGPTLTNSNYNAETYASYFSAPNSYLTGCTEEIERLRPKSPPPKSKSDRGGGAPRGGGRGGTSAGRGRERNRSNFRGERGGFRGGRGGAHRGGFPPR
How it was run: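 Compound is pre-incubated for 20 min at room temperature, then 1 μM [3H-methyl]SAM is added for 2 h at room temperature. Activity is reported as % remaining, screened at 100 μM, with IC50 from curve fits.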

Coxsackievirus B3 = assay: Antiviral activity against Coxsackievirus B3 infected in african green monkey Vero cells assessed as reduction of virus induced cytopathic effect incubated for 3 days by MTS assay; format: functional, organism-based; details: Enterovirus B, 72 h
How it was run: (§2)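 Same setup as the EV71 assay: confluent monolayers (Vero A for CVB3; HeLa for CVA21, EV68, HRV-A02, HRV-B14) are infected with virus and treated with a compound dilution series. Incubation is 3 days at 37 °C, 5% CO2, and residual viability is read by MTS. EC50 is the 50% effective concentration, mean of at least 2 independent experiments.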

[4] = Cytotoxicity against african green monkey Vero cells by MTS assay; format: toxicity, cell-based; details: chlorocebus sabaeus
Coxsackievirus A21 = assay: Antiviral activity against Coxsackievirus 21 infected in human HeLa cells assessed as reduction of virus induced cytopathic effect incubated for 3 days by MTS assay; format: functional, organism-based; details: Enterovirus C, 72 h
How it was run: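 HeLa cells infected with coxsackievirus A21 (~100 CCID50) and treated with a compound dilution series, as in the EV71 set-up. Incubation was 3 days at 37 °C, 5% CO2, with residual viability quantified by MTS. EC50 is the concentration giving 50% antiviral effect. Values are means of ≥2 independent experiments.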

enterovirus D68 = assay: Antiviral activity against Human enterovirus 68 infected in human HeLa cells assessed as reduction of virus induced cytopathic effect incubated for 3 days by MTS assay; format: functional, organism-based; details: Enterovirus D, 72 h; how it was run: as §2
rhinovirus A2 = assay: Antiviral activity against Human rhinovirus 2 infected in human HeLa cells assessed as reduction of virus induced cytopathic effect incubated for 3 days by MTS assay; format: functional, organism-based; details: Rhinovirus A, 72 h; how it was run: as §2
rhinovirus B14 = assay: Antiviral activity against Human rhinovirus 14 infected in human HeLa cells assessed as reduction of virus induced cytopathic effect incubated for 3 days by MTS assay; format: functional, organism-based; details: Rhinovirus B, 72 h; how it was run: as §2
[5] = Cytotoxicity against human HeLa cells by MTS assay; format: toxicity, cell-based; how it was run: as §1

| Compound | EC50 (Zika virus) [µM] | CC50 [1] [µM] | EC50 (Enterovirus A71) [µM] | CC50 [2] [µM] | selectivity ratio [3] | EC50 (SARS-CoV-2) [µM] | IC50 (METTL3/METTL14) [µM] | EC50 (Coxsackievirus B3) [µM] | CC50 [4] [µM] | EC50 (Coxsackievirus A21) [µM] | EC50 (enterovirus D68) [µM] | EC50 (rhinovirus A2) [µM] | EC50 (rhinovirus B14) [µM] | CC50 [5] [µM] |
| --- | --- | --- | --- | --- | --- | --- | --- | --- | --- | --- | --- | --- | --- | --- |
| C[C@@]1(O)[C@H](O)[C@@H](CO)O[C@H]1n1ccc2c(N)ncnc21 [BETA-2'-C-METHYL-7-DEAZA-ADENOSINE] | 20 | > 300 |  |  |  |  |  |  |  |  |  |  |  |  |
| OC[C@H]1O[C@@H](n2ccc3c(NCc4cccc(C(F)(F)F)c4)ncnc32)[C@H](O)[C@@H]1O | > 100 | > 100 | 0.101 | > 100 | > 1070 | > 100 | 129 | > 100 | > 100 | 19.9 | 91.2 | > 100 | > 100 | > 100 |
| CSC[C@H]1O[C@@H](n2cnc3c(N4CCc5ccccc54)ncnc32)[C@H](O)[C@@H]1O | > 100 | > 100 | 19 | 64.9 | 3.4 | > 100 |  |  |  |  |  |  |  |  |
| COC(=O)[C@H](CCSC[C@H]1O[C@@H](n2cnc3c(NCc4cccc(Cl)c4)ncnc32)[C@H](O)[C@@H]1O)NC(=O)C(F)(F)F | > 100 | > 100 | 4.5 | > 100 | > 16.9 | > 100 |  | > 100 | > 100 | 54.6 | > 100 | > 100 | > 100 | > 100 |
| CSC[C@H]1O[C@@H](n2cnc3c(NCc4cccc(C(F)(F)F)c4)ncnc32)[C@H](O)[C@@H]1O | > 100 | > 100 | > 20 | > 100 |  | > 100 |  |  |  |  |  |  |  |  |
| OC[C@H]1O[C@@H](n2cnc3c(NCc4cccc(Cl)c4)ncnc32)[C@H](O)[C@@H]1O | > 100 | > 100 | 0.106 | 42.7 | 403 | > 100 |  |  |  |  |  |  |  |  |
